GalR3 antag – antagonists of human GalR3; 0.44% of 360,000 active; O60755; inhibition, % at 3 µM; HEK293 GalR3-CNG cAMP membrane potential fluorescence; galR3 body fused to GalR1 C-terminus;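 active means inhibition above the screen-wide average plus 3 SD, cut at about 13% in these data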;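 further: forskolin and galanin both at EC90 stimulate the cells; cAMP rise reported by CNG channel membrane potential dye signal; 0% = forskolin plus galanin with DMSO and 100% = forskolin alone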
Target sequence (O60755 1-299 limits assumed): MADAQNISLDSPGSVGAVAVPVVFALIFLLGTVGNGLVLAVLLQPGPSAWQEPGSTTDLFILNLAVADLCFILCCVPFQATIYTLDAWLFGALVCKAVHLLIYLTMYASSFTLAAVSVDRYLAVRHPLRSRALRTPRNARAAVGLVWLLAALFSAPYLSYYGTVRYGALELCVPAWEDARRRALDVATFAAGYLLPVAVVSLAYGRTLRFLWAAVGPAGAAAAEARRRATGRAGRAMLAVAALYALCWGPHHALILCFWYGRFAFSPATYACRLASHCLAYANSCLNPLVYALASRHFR
MsrA inhibitor – inhibitors of bovine MsrA. purified bovine MsrA, absorbance read-out. inhibition, % at 15.5 µM. 0.75% of 360,000 active. AID 651718; in the data active means inhibition above about 4.5%;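 further: 0% = vehicle wells with enzyme and 100% = reference inhibitor wells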
bovine MsrA act – activates bovine MsrA enzyme. purified bovine MsrA, absorbance read-out. activation, % at 10.6 µM. 0.3% of 360,000 active. AID 602163; in the data active means activation above about 7.5%;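 further: 0% = vehicle and 100% = reference activator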
NR2E3 ag-1 – human photoreceptor-specific nuclear receptor agonism; CHO-S Gal4-NCOR/VP16-NR2E3 two-hybrid, luciferase; inhibition of corepressor binding, % at 3.98 µM; 0.35% of 360,000 active; Q9Y5X4;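 active means inhibition above the mean of all tested compounds plus 3 SD, cut at about 70% in these data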;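 further: 0% = DMSO with NR2E3 transfected cells and 100% = cells lacking NR2E3 construct; higher means lower luciferase signal from less NR2E3 corepressor binding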
NadD block – blocks S. aureus nicotinate mononucleotide adenylyltransferase; purified NadD enzyme, colorimetric absorbance read-out; inhibition, % at 20 µM; 0.78% of 360,000 active; AID 602399; in the data active means inhibition above about 26%
NR2E3 ag-2 – agonists of human nuclear receptor NR2E3; Q9Y5X4; GST-NR2E3/biotin-RetCOR TR-FRET, 1536-well; inhibition of corepressor binding, % at 4.78 µM; 0.12% of 320,000 active;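 active means percent inhibition above the cutoff of mean plus 3 SD of all tested compounds, set per screening campaign, cut at about 20% in these data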;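 further: 0% = DMSO wells and 100% = biotin wells as full block of FRET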
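System: GST-tagged NR2E3 plus biotinylated RetCOR corepressor; Amount: 1.35 nM GST-tagged NR2E3 final; Dosing: single nominal compound dose of 4.8 µM; Schedule: 5 h incubation at 4 °C; Technique: TR-FRET with europium anti-GST and streptavidin-D2, 340 nm excitation; Controls: biotin wells as high control, 0.6% DMSO wells as low control.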
NR2E3 ag conf – NR2E3 agonism confirmed in two-hybrid assay; shares compounds with NR2E3 ag-1; inhibition, % at 3.98 µM; CHO-S mammalian two-hybrid NR2E3-NCOR, luciferase luminescence; 51% of 2,300 active;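 active means average inhibition above a cutoff equal to the mean inhibition of all tested compounds plus one SD, cut at about 70% in these data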;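 further: 0% = DMSO in NR2E3 cells and 100% = DMSO in cells lacking NR2E3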
VP16 counter – counter-screen for NR2E3 agonists: GAL4-VP16 reporter inhibitors. 29% of 2,300 active. shares compounds with NR2E3 ag-1. CHO-S GAL4-VP16 luciferase reporter, luminescence. inhibition, % at 3.98 µM;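 active means mean inhibition above a cutoff equal to the average over all tested compounds plus one standard deviation, cut at about 70% in these data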;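 further: luciferase from a UAS reporter driven by GAL4-VP16 transactivation; 0% = DMSO with VP16-transfected cells and 100% = DMSO with cells lacking VP16; higher means less reporter light so more repression of VP16 activity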
Active calls of the source: *; . = no result given. A selection: hits, their analogues and other compounds. The true share with any hit is near 2.5%.

SMILES	GalR3 antag	MsrA inhibitor	bovine MsrA act	NR2E3 ag-1	NadD block	NR2E3 ag-2	NR2E3 ag conf	VP16 counter
CC(=O)/C(N=Nc1ccc2c(c1)OCCO2)=C(\C)O	-7	2	-6	52	-2	-2	31	12
CCCCCCCCCn1c2c(c(=N)c3c1CCC3)CCC2	.	.	4	101*	1	1	99*	92*
COCC(=O)N(CCc1ccc(OC)cc1)Cc1nc2ccccc2c(=O)[nH]1	0	0	-1	-16	2	-2	.	.
CC(C)c1ccc(NC2CCCN(C(=O)c3cc(C(C)C)[nH]n3)C2)cc1 (stereo unspecified)	4	0	0	-24	2	.	.	.
COc1cccc(NC(=O)CN(C)C(=O)c2ccc3[nH]c4c(c3c2)CC(C)CC4)c1 (stereo unspecified)	4	0	1	-14	3	.	.	.
O=C(O)C1=C(C(=O)Nc2ccc(F)c(Cl)c2)CCCC1	-3	-2	-11	19	4	0	.	.
CC(NC(=O)c1ccccc1F)C(=O)O (stereo unspecified)	-8	1	0	-16	1	1	.	.
COc1ccc(/C=C2\SC(=S)N(CCCC(=O)Nc3ccc(O)cc3)C2=O)cc1	-3	1	-4	73*	1	4	3	61
O=C(c1ccccc1[N+](=O)[O-])N1CCCC(C(=O)N2CCCCCC2)C1 (stereo unspecified)	-7	1	-2	1	1	2	.	.
Cc1nn(CCC(=O)NCCc2ccccc2Cl)c(=O)c2nn(-c3ccccc3)c(C)c12	-1	-1	-2	-24	0	-1	.	.
NS(=O)(=O)c1ccc(-c2ccc(/C=N/NC(=O)c3ccc([N+](=O)[O-])cc3)o2)cc1	-4	4	-7	-7	4	1	.	.
Cc1ccc(/C=N/n2c(C3CCCCC3)n[nH]c2=S)s1	-5	1	-5	-2	4	-3	.	.
COc1ccccc1NS(=O)(=O)c1cccc(C(=O)N/N=C/c2c(C)nn(-c3ccccc3)c2N2CCCC2)c1	-6	1	-6	-14	24	-3	.	.
CCn1cc(/C=C(\NC(=O)c2cc(OC)c(OC)c(OC)c2)C(=O)NCCN2CCOCC2)c2ccccc21	-5	2	-4	-23	-4	-1	.	.
COc1ccc(NC(=O)CC(Cc2ccccc2)C(=O)O)cc1 (stereo unspecified)	-5	-1	-1	-14	0	1	.	.
O=C(COC(=O)/C=C/c1ccc(Cl)cc1)NC1CC1	-7	0	-3	1	-1	.	.	.
COCCC1CCCCN1C(=O)c1cc(COc2ccc(-n3cncn3)cc2)on1 (stereo unspecified)	-4	-1	-6	105*	-5	16	95*	79*
COCCn1c(C)cc(C(=O)COc2ccc(C)nc2[N+](=O)[O-])c1C	-3	0	-2	63	-3	0	77*	44
O=C(Cc1csc(NC(=O)Nc2ccc(Cl)cc2)n1)NCc1cccnc1	0	0	-4	-62	1	2	.	.
CN(Cc1ccc(F)cc1)C(=O)c1cc(COc2ccc(-n3cncn3)cc2)on1	-3	0	-3	73*	-4	.	61	63
O=C(CSc1cccc[n+]1[O-])CSc1cccc[n+]1[O-]	-1	0	-3	69	-1	0	-4	-8
CCNc1c(NC(C)=O)c(=O)oc2ccccc12	-4	0	3	-12	0	4	.	.
CCC(C)(C)C1CCC2(CC1)NC(=O)N(CC(=O)N1CCN(c3ccccc3OC)CC1)C2=O (stereo unspecified)	5	-1	-6	1	1	.	.	.
CCOc1ccc(NC(=O)c2ccc3c(SCC(=O)O)c4c(nc3c2)CCCC4)cc1	1	0	-1	-2	13	3	.	.
CC(=O)c1c(O)cc(O)c(C(C)=O)c1O	.	.	-3	80*	-1	3	85*	34
SMILES	GalR3 antag	MsrA inhibitor	bovine MsrA act	NR2E3 ag-1	NadD block	NR2E3 ag-2	NR2E3 ag conf	VP16 counter
Nc1cc2c(cc1Cl)-c1ccc([N+](=O)[O-])cc1C2=NO	-8	1	-4	54	16	.	25	-11
CCOC(=O)C1(Cc2ccc(Cl)cc2)CCN(C(C)Cc2ccc(O)c(OC)c2)CC1 (stereo unspecified)	-12	0	-3	64	0	6	86*	75*
CCOC(=O)c1[nH]c2cc3c(cc2c1NC(=O)CN1CCCCC1C)OCO3 (stereo unspecified)	.	.	.	.	.	-1	.	.
NC(=N\N=Cc1ccccc1)/C(N)=N/N=Cc1ccccc1	-4	2	-2	-56	-1	.	.	.
CC1(C)CC(=Cc2cc(O)ccc2[N+](=O)[O-])C(=O)c2ccccc21	.	.	-4	98*	-5	.	99*	71*
COc1ccc(CNC(=O)c2cccc(S(=O)(=O)N3CCCCC3)c2)cc1OC	6	-1	-2	55	-3	3	59	57
O=C(NCc1cccc(C(F)(F)F)c1)c1[nH]c(C(F)(F)F)nc1-c1ccccc1	.	.	-11	91*	-2	.	59	27
Oc1[nH]c2ccccc2c1N=NC(=S)N1CCOCC1	.	.	-4	101*	-3	-5	75*	38
CCOC(=O)c1sc(NC(=O)CSc2nnc(Cc3ccccc3)o2)c(C(=O)OCC)c1C	-4	0	-2	-35	-3	10	.	.
COc1cccc(Cn2c(NCc3cccnc3)nc3c2c(=O)n(C)c(=O)n3C)c1	3	0	-9	14	-2	1	.	.
Cc1cc(C)n2nc(SCC(=O)c3cc(C)n(-c4cc(C)on4)c3C)nc2n1	-2	0	-1	92*	9	2	94*	81*
c1coc(CN(Cc2ccco2)c2ncnc3c2oc2ccccc23)c1	.	.	-2	68	6	0	77*	60
CCOc1ccc(C2C(C#N)=C(N)SC(N)=C2C#N)c(OCC)c1	5	1	-5	2	4	6	.	.
Cn1ccc(C(=O)N/N=C/c2cccnc2)n1	0	1	-1	-3	1	-7	.	.
O=C(COC(=O)c1cc([N+](=O)[O-])ccc1N1CCOCC1)Nc1ccc(Cl)cn1	-4	3	-3	78*	-5	-1	82*	28
CN1CCc2c(sc3nc(SCC(N)=O)n(-c4ccccc4)c(=O)c23)C1	2	2	0	-5	7	1	.	.
O=C(Nc1ccc(Br)cc1)c1cccc(S(=O)(=O)Nc2cnc3ccccc3c2)c1	1	-1	-9	84*	13	2	98*	86*
CCN1CCN(S(=O)(=O)c2ccc(Cl)c(C(=O)NC3CCC(C)CC3)c2)CC1 (stereo unspecified)	1	0	0	-11	5	2	.	.

Assay outcomes: PubChem BioAssay, several laboratories
